Laboratory results as given in ChEMBL document CHEMBL1149350, “Synthesis of novel chemical probes for the study of tanshinone binding proteins” (Bioorg Med Chem Lett, 2006).
The source made the active and inactive calls. The calls are words filed in the database; no cut-off is given here.

Legend:
[1] = test system: RAW264.7; assay: Inhibition of TRAP activity in RANKL-induced osteoclastogenesis in RAW 264.7 cells; type: functional, cell-based; conditions: Mus musculus
Procedure, shortened: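 RAW264.7 cells seeded at 1 × 10³/well in α-MEM/10% FBS with 100 ng/ml RANKL; compounds added next day. On day 4 multinucleated cells fixed (10% formalin 10 min, 95% ethanol 1 min) and dried, then given 50 mM citrate pH 4.6 with 10 mM tartrate and 5 mM p-nitrophenylphosphate for 30 min. Stopped in 0.1 N NaOH, A410 read; triplicate; IC50 from mean % of control.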

[2] = test system: RAW264.7; assay: Antiproliferative activity against RAW 264.7 cells in RANKL-induced osteoclastogenesis; type: functional, cell-based; conditions: Mus musculus

| Compound | IC50 [1] [µM] | Activity [2] | IC50 [2] [µM] |
| --- | --- | --- | --- |
| Cc1coc2c1C(=O)C(=O)c1c-2ccc2c1CCCC2(C)C [TANSHINONE IIA] | 18.2 | inactive | – |
| Cc1coc2c1C(=O)C(=O)c1c-2ccc2c1CCCC2(C)CO (stereo not given) [TANSHINONE IIB] | 15.6 | – | > 20 |
| Cc1coc2c1C(=O)C(=O)c1c-2ccc2c1CC[C@H](O)C2(C)C | 12.8 | – | > 20 |
| CCC(=O)O[C@H]1CCc2c(ccc3c2C(=O)C(=O)c2c(C)coc2-3)C1(C)C | 16.7 | inactive | – |
| Cc1coc2c1C(=O)C(=O)c1c-2ccc2c1CC[C@H](OCCOC(=O)COc1cccc(C3(C(F)(F)F)N=N3)c1)C2(C)C | 18 | – | > 20 |
| Cc1coc2c1C(=O)C(=O)c1c-2ccc2c1CC[C@H](OCCO)C2(C)C | 10.2 | inactive | – |
| Cc1coc2c1C(=O)C(=O)c1c-2ccc2c1CCCC2(C)COC(=O)COCCOC(=O)CCCCC1SCC2NC(=O)NC21 (stereo not given) | 12.4 | – | 18.3 |
| Cc1coc2c1C(=O)C(=O)c1c-2ccc2c1CC[C@H](OC(=O)c1ccccc1)C2(C)C | 19.1 | inactive | – |
| Cc1coc2c1C(=O)C(=O)c1c-2ccc2c1CC[C@H](OCCOC(=O)CCCCC1SCC3NC(=O)NC31)C2(C)C (stereo not given in full) | 9.56 | – | 18.7 |
| Cc1coc2c1C(=O)C(=O)c1c-2ccc2c1CCCC2(C)COC(=O)COCCOC(=O)COc1cccc(C2(C(F)(F)F)N=N2)c1 (stereo not given) | 15 | – | > 20 |
